Experiment [1] can be described thus: inhibitors of TNFa-induced NFkB p65 translocation, primary screen, imaging, HUVEC, MLSMR starter and 10KST1 sets (AID 438;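 active = inhibition above 20% together with a positive visual image hit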;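 also: compound added about 3h40 before a 20 min TNFalpha stimulation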;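 as to inhibition: signal is the nuclear over cytoplasmic p65 intensity ratio per well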). Conditions: HUVEC TNFa-induced p65 nuclear translocation; cell count: measured here: nuclei count (cytotoxicity indicator), at 2.08 µM; inhibition: at 2 µM, stronger effect = higher value, 0% TNFa-plus-vehicle, 100% no-TNFa wells.
The nature of experiment [2]: inhibitors of E-selectin induction by TNFa, primary screen, imaging, HUVEC, immunofluorescence, MLSMR starter and 10KST1 sets (AID 487;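 active = visually confirmed hit in the image check and inhibition above 20%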;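 as to inhibition: signal is fraction of cell area covered by stained E-selectin grains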;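 as to nuclei count: 100% = median nuclei count of all wells on the same plate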). Conditions: HUVEC TNFalpha-induced E-selectin immunofluorescence imaging, at 2 µM; inhibition: stronger effect = higher value; nuclei count: measured here: cell number, toxicity.
Experiment [3] in a line: DUSP6 inhibitors restoring Erk phosphorylation by chemical complementation, primary imaging in DUSP6-transfected HeLa (AID 609;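 active = compounds giving at least 50% inhibition in the cell-based MKP-3 phosphatase rescue imaging test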;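 as to inhibition: phospho-Erk level distribution per well compared with pooled transfected vehicle control wells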). Conditions: HeLa MKP-3 transfected, phospho-Erk imaging KS statistic, at 10 µM, cells stimulated with TPA for 15 min.
The target of experiment [4] is Dual specificity protein phosphatase 6 (Homo sapiens) (UniProt Q16828). Described as above. Particulars: HeLa MKP-3 transfected, phospho-Erk imaging KS statistic; at 10 µM; stronger effect = higher value; cells stimulated with TPA for 15 min.
Dual specificity protein phosphatase 6 (Homo sapiens), sequence (Q16828 whole entry, looked up): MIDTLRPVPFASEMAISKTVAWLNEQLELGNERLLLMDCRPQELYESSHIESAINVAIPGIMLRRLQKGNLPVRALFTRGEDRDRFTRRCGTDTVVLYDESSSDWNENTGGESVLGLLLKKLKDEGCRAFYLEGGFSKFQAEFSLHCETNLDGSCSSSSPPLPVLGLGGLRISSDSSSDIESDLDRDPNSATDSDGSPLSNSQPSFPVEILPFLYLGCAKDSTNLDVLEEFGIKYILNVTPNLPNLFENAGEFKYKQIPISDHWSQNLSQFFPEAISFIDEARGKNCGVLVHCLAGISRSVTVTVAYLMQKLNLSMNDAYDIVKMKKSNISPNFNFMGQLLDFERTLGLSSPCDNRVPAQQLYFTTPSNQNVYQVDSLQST
Experiment [5] deals with Voltage-gated potassium channel subunit beta-2 (Rattus norvegicus) (UniProt P62483). The experiment is described as follows: KvBeta enzyme negative modulators, primary screen, biochemical, NADPH fluorescence (AID 622).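 Also: slope of raw intensity against log time taken from 70 to 1610 s.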 Conditions: recombinant KvBeta, 4-cyanobenzaldehyde reduction, at 10 µM, stronger effect = higher value.
Voltage-gated potassium channel subunit beta-2 (Rattus norvegicus), sequence (P62483 whole entry, looked up): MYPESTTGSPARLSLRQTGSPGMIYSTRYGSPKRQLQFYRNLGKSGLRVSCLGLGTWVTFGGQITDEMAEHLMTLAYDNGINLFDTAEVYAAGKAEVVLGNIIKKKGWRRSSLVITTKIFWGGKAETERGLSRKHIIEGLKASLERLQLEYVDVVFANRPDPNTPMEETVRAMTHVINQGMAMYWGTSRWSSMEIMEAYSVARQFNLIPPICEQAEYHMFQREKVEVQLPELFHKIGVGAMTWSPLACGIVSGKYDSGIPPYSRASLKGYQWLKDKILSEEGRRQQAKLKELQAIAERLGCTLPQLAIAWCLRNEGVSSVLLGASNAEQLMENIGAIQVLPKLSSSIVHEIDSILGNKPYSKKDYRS
Experiment [6] has the same target. The experiment is described as follows: KvBeta positive modulators, primary screen, biochemical, NADPH fluorescence (AID 623;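 active = NADPH fluorescence slope more negative than the mean of all samples by about 3 SD, 99.7% confidence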;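 also: fluorescence intensity change per second fitted from 20 to 320 s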). Conditions: Recombinant KvBeta, NADPH fluorescence decrease slope, 10 min; at 10 µM; stronger effect = lower value.
In experiment [7] the target is Alpha-2C adrenergic receptor (Homo sapiens) (UniProt P18825). The experiment is described as follows: modulators of alpha2C/GIRK thallium flux, primary screen, cell-based, HEK293 alpha2C/GIRK1/2 (AID 624;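 active = fluorescence slope after compound addition differing from the mean of all screened samples at 99.7% confidence, in either direction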;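 also: slope of fluorescence ratio to pre-addition baseline per second over 15 to 24 s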). Particulars: thallium flux BTC fluorescence, at 10 µM, actives lie on both sides.
Alpha-2C adrenergic receptor (Homo sapiens), sequence (P18825 whole entry, looked up): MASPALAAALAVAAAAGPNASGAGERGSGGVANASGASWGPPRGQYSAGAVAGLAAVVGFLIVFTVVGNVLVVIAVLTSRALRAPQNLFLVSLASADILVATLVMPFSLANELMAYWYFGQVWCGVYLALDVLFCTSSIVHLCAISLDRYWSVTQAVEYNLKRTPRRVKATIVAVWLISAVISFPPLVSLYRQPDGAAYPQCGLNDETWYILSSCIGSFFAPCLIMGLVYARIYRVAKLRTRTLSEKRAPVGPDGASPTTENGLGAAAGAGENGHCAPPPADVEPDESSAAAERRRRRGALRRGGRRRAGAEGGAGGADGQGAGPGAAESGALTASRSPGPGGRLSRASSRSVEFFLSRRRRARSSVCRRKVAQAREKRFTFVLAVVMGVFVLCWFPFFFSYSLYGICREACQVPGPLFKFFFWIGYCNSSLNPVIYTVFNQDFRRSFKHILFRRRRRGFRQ
Experiment [8] is described as follows: inhibitors of larval lipid processing in zebrafish, primary screen, whole organism, PED6 fluorescence, gall bladder and intestine (AID 686;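 active = a full or partial loss of lipid-probe fluorescence in the fish gall bladder, intestine or both, judged by eye; inactive = no fluorescence loss, or compound toxic to the fish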;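 also: larvae 5 to 7 days old with five fish per well; signal comes from phospholipase A2 cleavage of quenched PED6 carried via bile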). Particulars: Zebrafish larvae PED6 lipid processing, fluorescence scoring; screened at 20 µM (by protocol). The method in brief: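 System: live zebrafish larvae aged 5-7 days, whole organism; measure: graded gall bladder and intestinal fluorescence inhibition per well; incubation: overnight exposure; reagent: ingested quenched lipid PED6 at 100 nM; signal: By-eye fluorescence microscopy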

The nature of experiment [9]: inhibitors of Chlamydomonas gravitaxis, primary screen, whole organism, Chlamydomonas reinhardtii, WT vs cilia-less mutant, absorbance, 96-well (AID 463189;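 active = inhibition at or above 50% relative to wild type and mutant plate controls; inactive = inhibition below 50%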;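 also: 0% = wild type cc124 cells in DMSO and 100% = ciliumless bld1 mutant cells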). Particulars: OD600 absorbance, 2 days, at 10 µM, stronger effect = higher value.
Setting [10] is: measured here: cell density z-score.
Setting [11] is: measured here: nuclear c-Myc green intensity z-score.
The mark [12] stands for this setting: measured here: nuclear pErk red intensity z-score, stronger effect = higher value.

The source made the active and inactive calls.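 The calls were made as follows, unless noted: active = fluorescence slope higher than the sample average by over 3 SD (cut at about -0.22 in these data, passing the limit was not always enough); inactive = the rest.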

A word on the inhibition: it is the change of the read-out against control, counted positive when it falls.

With `CCN(CC)CCNC(=O)c1c(C)oc2cc(Br)c(OC)cc12`, the cell count in [1] was 496. Moreover, the inhibition in experiment [1] is -8.7% (inactive); in experiment [2], -70.3% (inactive); in experiment [4], 15.8% (inactive); in experiment [9], -1.94% (inactive). For the same compound, the nuclei count in experiment [2] came to 112%. Besides, the z-score in experiment [3] (setting [10]) is 2.28; in experiment [3] (setting [11]), 0.845; in experiment [3] (setting [12]), -0.848. Further, the fluorescence slope in experiment [5] is -0.55 (inactive). Moreover, in experiment [6], the NADPH fluorescence slope is -3.1e-05 (inactive). Further, the slope in [7] is 0.0063 (inactive). For the same compound, in experiment [8], the compound was classed as inactive.

Turning to `COc1cc(C)nc(Oc2ccc(=O)n(C)n2)n1`, the cell count in experiment [1] was determined as 616. The inhibition in experiment [1] is -10.3% (inactive); in experiment [2], 13.1% (inactive); in [4], -8.95% (inactive); in [9], 3.29% (inactive). In addition, the nuclei count in experiment [2] came out at 188%. In addition, the z-score in experiment [3] (setting [10]) was 0.099; in [3] (setting [11]), -0.292; in experiment [3] (setting [12]) it was 0.697. In addition, the fluorescence slope in [5] was -0.38 (inactive). In addition, the NADPH fluorescence slope in experiment [6] is -2.2e-05 (inactive). The slope in experiment [7] is 0.00541 (inactive). Further, in experiment [8], the compound was classed as inactive.

For the compound `COc1ccc(CCNC2CC(C)N(C)CC2C)cc1OC` (stereo unspecified), the cell count in experiment [1] turned out to be 549. For the same compound, the inhibition in experiment [1] was -11.3% (inactive); in experiment [2], -75.9% (inactive); in [4], -0.608% (inactive); in [9], 12.3% (inactive). The nuclei count in [2] was found to be 170%. Moreover, the z-score is 0.099 in experiment [3] (setting [10]), -0.11 in experiment [3] (setting [11]) and 2.07 in [3] (setting [12]). Moreover, the fluorescence slope in experiment [5] is -0.515 (inactive). Also, the NADPH fluorescence slope in experiment [6] was -3e-05 (inactive). In [7], the slope was 0.00466 (inactive). In addition, the result in experiment [8] was inactive.

As to `C=CCn1c(SCC(=O)OC)nc2sc3c(c2c1=O)CCN(C)C3`, the cell count in [1] was 489. The inhibition in experiment [1] was 5.2% (inactive); in experiment [2] it was -55.9% (inactive); in experiment [4] it was 1.48% (inactive); in experiment [9], -3.61% (inactive). Also, the nuclei count in experiment [2] amounted to 177%. Also, the z-score in experiment [3] (setting [10]) is 0.349; in experiment [3] (setting [11]), 0.211; in [3] (setting [12]), -0.762. Also, the fluorescence slope in experiment [5] is -0.234 (inactive). The NADPH fluorescence slope in [6] was -1.8e-05 (inactive). Besides, the slope in experiment [7] was 0.00333 (inactive). Besides, the outcome in experiment [8] was inactive.

Consider `CSC(=Nc1ccccc1)C1=C(O)COC1=O`, for which, in experiment [1], the cell count came out at 315. The inhibition in experiment [1] is -17.4% (inactive); in [2], -75.7% (inactive); in [4] it was 5.26% (inactive); in experiment [9] it was -2.91% (inactive). This compound gave a nuclei count in [2] of 139%. In addition, the z-score in [3] (setting [10]) is 1.64; in experiment [3] (setting [11]), -0.593; in experiment [3] (setting [12]) it was -1.01. Further, the fluorescence slope in [5] was -0.419 (inactive). In addition, the NADPH fluorescence slope in experiment [6] is -8.2e-05 (inactive). The slope in [7] was 0.00729 (inactive). Further, the outcome in [8] was inactive.

Regarding `CCOC(=O)CSc1nc(-c2ccncc2)ccc1C#N`, the cell count in [1] was found to be 688. Besides, the inhibition in experiment [1] was -16.1% (inactive); in experiment [2], -23.4% (inactive); in experiment [4], -3.95% (inactive); in experiment [9], -7.15% (inactive). Further, the nuclei count in experiment [2] was 174%. The z-score in [3] (setting [10]) is -1.46; in [3] (setting [11]) it was -0.434; in [3] (setting [12]), 0.758. Besides, in experiment [5], the fluorescence slope was -0.355 (inactive). Moreover, the NADPH fluorescence slope in [6] is -2e-05 (inactive). The slope in [7] was 0.00882 (inactive). Besides, in experiment [8], the call was inactive.

For the compound `CCOC(=O)N1CC=C2C(C#N)=C(N)C(C#N)(C#N)[C@H](c3cccs3)[C@H]2C1`, the cell count in [1] was found to be 664. For the same compound, the inhibition in experiment [1] is -14.7% (inactive); in experiment [2], 44.9% (inactive); in experiment [4] it was 11% (inactive); in experiment [9], 26.4% (inactive). The same compound yielded a nuclei count in [2] of 144%. Also, the z-score in experiment [3] (setting [10]) is 0.0987; in [3] (setting [11]) it was -0.332; in experiment [3] (setting [12]), -1.22. For the same compound, in experiment [5], the fluorescence slope is -0.367 (inactive). The NADPH fluorescence slope in [6] is -2e-05 (inactive). Besides, the slope in experiment [7] was 0.00502 (inactive). Moreover, the result in experiment [8] was inactive.

As to `CC(=O)OCc1c(COC(C)=O)[n+](=O)c2ccccc2n1[O-]`, in experiment [1], the cell count was 523. Moreover, the inhibition in experiment [1] was -7% (inactive); in experiment [2] it was -114% (inactive); in experiment [4], 2.46% (inactive); in experiment [9] it was 17% (inactive). Moreover, the nuclei count in experiment [2] is 156%. Besides, the z-score in experiment [3] (setting [10]) is 0.0201; in experiment [3] (setting [11]), -0.163; in experiment [3] (setting [12]), -0.453. Moreover, the fluorescence slope in experiment [5] was -0.322 (inactive). The NADPH fluorescence slope in experiment [6] was 1.5e-05 (inactive). Further, the slope in experiment [7] was 0.00492 (inactive). Moreover, the compound was classed as inactive in experiment [8].

Consider `CCOC(=O)c1ccc(N2CC(O)=C(c3nc4ccccc4c(=O)[nH]3)C2=N)cc1`, for which, in experiment [1], the cell count was found to be 623. For the same compound, the inhibition was -11.3% (inactive) in experiment [1], 45.3% (inactive) in [2], -13.3% (inactive) in experiment [4] and 2.42% (inactive) in experiment [9]. The same compound displayed a nuclei count in [2] of 186%. In addition, the z-score in experiment [3] (setting [10]) is -1.54; in [3] (setting [11]), 0.558; in [3] (setting [12]), 1.53. In addition, the fluorescence slope in [5] is -0.208 (inactive). The NADPH fluorescence slope in experiment [6] is -1.8e-05 (inactive). The slope in experiment [7] is 0.00503 (inactive). In addition, the call in experiment [8] was inactive.

As to `CSc1nc(N2CCCC2)c2c(c1C#N)CC(C)(C)OC2`, the cell count in experiment [1] was found to be 568. The inhibition in experiment [1] was -4.5% (inactive); in experiment [2], -28.5% (inactive); in experiment [4] it was 5.65% (inactive); in experiment [9] it was 10.3% (inactive). In addition, the nuclei count in experiment [2] is 171%. Also, the z-score is 0.89 in [3] (setting [10]), -1.74 in experiment [3] (setting [11]) and 0.374 in experiment [3] (setting [12]). For the same compound, the fluorescence slope in experiment [5] was -0.314 (inactive). Further, the NADPH fluorescence slope in experiment [6] is 8.2e-06 (inactive). Moreover, the slope in experiment [7] was 0.00565 (inactive). In addition, the compound was called inactive in experiment [8].

For the compound `CCOc1cccc(C2C(C#N)=C(N)Oc3cc(C)oc(=O)c32)c1OCC` (stereo unspecified), in [1], the cell count was 362. Besides, the inhibition in experiment [1] is -24.9% (inactive); in experiment [2] it was -67.3% (inactive); in [4], 8.76% (inactive); in [9], 10.1% (inactive). For the same compound, in [2], the nuclei count is 143%. Further, the z-score was 0.354 in [3] (setting [10]), -0.768 in experiment [3] (setting [11]) and 1.02 in experiment [3] (setting [12]). The fluorescence slope in [5] is -0.441 (inactive). The NADPH fluorescence slope in [6] is -0.000143 (inactive). Also, the slope in experiment [7] was 0.00434 (inactive). Further, in experiment [8], the outcome was inactive.

Turning to `Cc1nnc2c(NC(C)C)nc3ccccc3n12`, the cell count in experiment [1] worked out at 381. Also, the inhibition is -8.4% (inactive) in experiment [1], -63% (inactive) in experiment [2], 22.7% (inactive) in experiment [4] and 29.1% (inactive) in experiment [9]. The same compound had a nuclei count in experiment [2] of 137%. Moreover, the figures for the z-score in experiment [3] (setting [10]), in [3] (setting [11]) and in [3] (setting [12]) were 0.584, -0.494 and -1.32, respectively. In addition, in [5], the fluorescence slope was -0.382 (inactive). For the same compound, in [6], the NADPH fluorescence slope is -5.9e-05 (inactive). Besides, in experiment [7], the slope is 0.0077 (inactive). Moreover, the compound was classed as inactive in experiment [8].

(Values after PubChem BioAssay.)
